Measured values published in publication PMC6911266 (Nature, 2019).
Numbering of substitutions follows the chain as printed.

Columns and labels:
PfCRT 7G8 = biological target: T1, PfCRT 7G8 (Plasmodium falciparum, UniProt W7FI62); assay: Equilibrium dialysis binding, PfCRT variant in nanodiscs; settings: for Bmax, binding at pH 5.5 / Bmax, binding at pH 7.5: equilibrium dialysis
T1 sequence (W7FI62 1-424): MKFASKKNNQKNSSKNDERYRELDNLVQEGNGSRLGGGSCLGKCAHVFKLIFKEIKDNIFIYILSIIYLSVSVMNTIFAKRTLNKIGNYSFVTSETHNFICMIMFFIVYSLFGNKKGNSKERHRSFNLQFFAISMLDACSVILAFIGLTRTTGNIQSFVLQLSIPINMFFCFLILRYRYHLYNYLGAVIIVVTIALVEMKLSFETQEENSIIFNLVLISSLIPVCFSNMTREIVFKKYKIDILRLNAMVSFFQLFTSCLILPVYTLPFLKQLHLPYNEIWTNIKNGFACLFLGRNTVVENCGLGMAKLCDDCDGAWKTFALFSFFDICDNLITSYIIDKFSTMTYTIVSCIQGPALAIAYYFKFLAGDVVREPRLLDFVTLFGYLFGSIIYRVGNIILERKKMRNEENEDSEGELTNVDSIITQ

PfCRT 7G8+F145I = biological target: T2, PfCRT 7G8+F145I (Plasmodium falciparum, UniProt W7FI62, F145I); assay: as above; settings: for Bmax, binding at pH 5.5 / Bmax, binding at pH 7.5: equilibrium dialysis
T2 sequence (W7FI62 1-424 F145I): T1 sequence (W7FI62 1-424) with F145I

PfCRT Dd2 = biological target: T3, PfCRT Dd2 (Plasmodium falciparum, UniProt Q9N623, A220S/I356T/K76T/M74I/N326S/N75E/Q271E/R371I); assay: as above; settings: for Bmax, binding at pH 5.5 / Bmax, binding at pH 7.5: equilibrium dialysis
T3 sequence (Q9N623 1-424 M74I/N75E/K76T/A220S/Q271E/N326S/I356T/R371I): T1 sequence (W7FI62 1-424) with S72C, M74I, N75E, Q271E, D326S, L356T, R371I

PfCRT 7G8+C350R = biological target: T4, PfCRT 7G8+C350R (Plasmodium falciparum, UniProt W7FI62, C350R); assay: Transport; format: biochemical; settings: for 1-min uptake, transport in proteoliposomes: 100 nM [3H]-drug, inwardly-directed pH gradient; for Vmax, transport in proteoliposomes: initial rates over 3 s, Michaelis-Menten fit; for transport activity (in words): proteoliposomes
T4 sequence (W7FI62 1-424 C350R): T1 sequence (W7FI62 1-424) with C350R

PfCRT WT (3D7) = biological target: T5, PfCRT WT (3D7) (Plasmodium falciparum, UniProt Q9N623); assay: Transport; format: biochemical; settings: for 1-min uptake, transport in proteoliposomes: 100 nM [3H]-drug, inwardly-directed pH gradient; for transport activity (in words): proteoliposomes
T5 sequence (Q9N623 1-424): T1 sequence (W7FI62 1-424) with S72C, T76K, S220A, D326N, L356I
Method in brief: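 PfCRT proteoliposomes (40 ng protein per assay) are loaded with 100 mM KPi, pH 7.5, and 2 mM β-mercaptoethanol. They are diluted into 100 mM Tris/Mes, pH 5.5, giving an inward pH gradient, with 100 nM [3H]-CQ (5.45 Ci/mmol) or [3H]-PPQ (15 Ci/mmol) for 1 min. Filter mock uptake without liposomes and control-liposome uptake are subtracted. Data come from 2 independent experiments, each with 4 technical replicates.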

[1] = tested on: P. falciparum 7G8^7G8+F145I parasite line; assay: Parasite drug susceptibility assay; format: cell-based, Plasmodium falciparum; settings: for IC50: Plasmodium falciparum, 7G8, 72 h
Method in brief: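 Asynchronous asexual blood-stage parasites were seeded at 0.3% parasitemia and 1% hematocrit into 2-fold, 10-point test compound dilutions. Incubation was 72 h at 37°C under 5% O2/5% CO2/90% N2. Final parasitemia was read by flow cytometry. IC50 came from nonlinear regression, 4 independent assays in duplicate, with two-tailed Mann-Whitney U tests.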

[2] = binding at pH 5.5, equilibrium dialysis, pH 5.5
[3] = binding at pH 7.5, equilibrium dialysis, pH 7.5

| Structure (SMILES) | Kd (PfCRT 7G8; [2]) | Kd (PfCRT 7G8; [3]) | Bmax, binding at pH 5.5 (PfCRT 7G8; pH 5.5) | Bmax, binding at pH 7.5 (PfCRT 7G8; pH 7.5) | Kd (PfCRT 7G8+F145I; [2]) | Kd (PfCRT 7G8+F145I; [3]) | Bmax, binding at pH 5.5 (PfCRT 7G8+F145I; pH 5.5) | Bmax, binding at pH 7.5 (PfCRT 7G8+F145I; pH 7.5) | Kd (PfCRT Dd2; [2]) | Kd (PfCRT Dd2; [3]) | Bmax, binding at pH 5.5 (PfCRT Dd2; pH 5.5) | Bmax, binding at pH 7.5 (PfCRT Dd2; pH 7.5) | 1-min uptake, transport in proteoliposomes (PfCRT 7G8+C350R) | Vmax, transport in proteoliposomes (PfCRT 7G8+C350R) | transport activity (in words) (PfCRT 7G8+C350R) | 1-min uptake, transport in proteoliposomes (PfCRT WT (3D7)) | transport activity (in words) (PfCRT WT (3D7)) | IC50 [1] | fold increase in Kd compared with 7G8 parental isoform (PfCRT 7G8+F145I; pH 5.5) | fold increase in IC90 compared to the isogenic 7G8 control line ([1]; 72 h growth inhibition) |
| --- | --- | --- | --- | --- | --- | --- | --- | --- | --- | --- | --- | --- | --- | --- | --- | --- | --- | --- | --- | --- |
| CCN(CC)CCCC(C)Nc1ccnc2cc(Cl)ccc12 (centres unmarked) [CQ, chloroquine] | 210 ± 60 nM | 280 ± 60 nM | 0.40 ± 0.03 mol CQ/mol PfCRT | 0.38 ± 0.02 mol CQ/mol PfCRT | 240 ± 60 nM | 290 ± 50 nM | 0.39 ± 0.03 mol CQ/mol PfCRT | 0.43 ± 0.02 mol CQ/mol PfCRT | 200 ± 40 nM | 310 ± 40 nM | 0.42 ± 0.04 mol CQ/mol PfCRT | 0.38 ± 0.01 mol CQ/mol PfCRT | 0.80 ± 0.21 nmol/mg | 17.97 ± 0.87 nmol/mg/min | reduced uptake | 0.58 ± 0.08 nmol/mg | minimal uptake | 7.3 ± 0.4 nM | – | – |
| Clc1ccc2c(N3CCN(CCCN4CCN(c5ccnc6cc(Cl)ccc56)CC4)CC3)ccnc2c1 [PPQ, piperaquine] | 90 ± 20 nM | 220 ± 40 nM | 0.40 ± 0.01 mol CQ/mol PfCRT | 0.40 ± 0.02 mol CQ/mol PfCRT | 220 ± 30 nM | 260 ± 30 nM | 0.38 ± 0.01 mol CQ/mol PfCRT | 0.42 ± 0.01 mol CQ/mol PfCRT | 80 ± 10 nM | 220 ± 30 nM | 0.39 ± 0.01 mol CQ/mol PfCRT | 0.39 ± 0.02 mol CQ/mol PfCRT | 0.82 ± 0.07 nmol/mg | 153.00 ± 3.10 nmol/mg/min | substantially increased | 0.51 ± 0.04 nmol/mg | Minimal | 28.7 ± 1 nM | ~ 2 fold | 188 fold |
